Measurements taken from ChEMBL document CHEMBL3112482, “Nonclassical antifolates, part 5. Benzodiazepine analogs as a new class of DHFR inhibitors: synthesis, antitumor testing and molecular modeling study” (Eur J Med Chem, 2014).

Experiments:
MDA-MB-435 = assay: Growth inhibition of human MDA-MB-435 cells at 10 uM after 48 hrs; assay type: functional; details: MDA-MB-435, 48 h, read-out: GI
How it was run: (§1)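 Single-dose primary screen in the NCI 60 human tumour cell line panel, run at the NCI facility. The panel covers nine subpanels: leukaemia, non-small cell lung, colon, CNS, melanoma, ovarian, renal, prostate and breast. Read-out was percent growth of treated cells, shown as a mean graph and reported as percent growth inhibition.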

KM12 = assay: Growth inhibition of human KM12 cells at 10 uM after 48 hrs; assay type: functional; details: KM12, 48 h, read-out: GI; how it was run: as §1
HCT-15 = assay: Growth inhibition of human HCT15 cells at 10 uM after 48 hrs; assay type: functional; details: HCT-15, 48 h, read-out: GI; how it was run: as §1
HT-29 = assay: Growth inhibition of human HT-29 cells at 10 uM after 48 hrs; assay type: functional; details: HT-29, 48 h, read-out: GI; how it was run: as §1
COLO 205 = assay: Growth inhibition of human COLO205 cells at 10 uM after 48 hrs; assay type: functional; details: COLO 205, 48 h, read-out: GI; how it was run: as §1
[1] = Growth inhibition of human HCC2998 cells at 10 uM after 48 hrs; assay type: functional; details: HCC 2998, 48 h, read-out: GI; how it was run: as §1
NCI-H522 = assay: Growth inhibition of human NCI-H522 cells at 10 uM after 48 hrs; assay type: functional; details: NCI-H522, 48 h, read-out: GI; how it was run: as §1
[2] = Growth inhibition of human HOP92 cells at 10 uM after 48 hrs; assay type: functional; details: HOP-92, 48 h, read-out: GI; how it was run: as §1
Dihydrofolate reductase = molecular target: T1, Dihydrofolate reductase (Bos taurus, UniProt P00376); assay: Inhibition of bovine liver DHFR measured for every 1 min of 10 mins
T1 sequence (P00376 whole entry): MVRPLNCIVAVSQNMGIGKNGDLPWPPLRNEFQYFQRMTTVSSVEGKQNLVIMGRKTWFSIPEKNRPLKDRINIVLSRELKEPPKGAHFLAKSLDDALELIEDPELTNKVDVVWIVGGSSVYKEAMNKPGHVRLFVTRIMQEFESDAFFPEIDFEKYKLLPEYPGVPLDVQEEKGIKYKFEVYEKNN

Cancer cell lines [3] = assay: Ratio of 5-FU LC50 to compound LC50 for human breast cancer cells; assay type: functional
How it was run: (§2)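 Compounds passing the NCI single-dose primary screen were retested across the 60 human tumour cell lines (nine subpanels) over a 5-log dose range. GI50, TGI and LC50 were recorded for each cell line, with 5-fluorouracil run as the reference drug. Subpanel values for compound and 5-FU were then compared.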

Cancer cell lines [4] = assay: Ratio of 5-FU LC50 to compound LC50 for human CNS cancer cells; assay type: functional; how it was run: as §2
Melanoma cell [5] = assay: Ratio of 5-FU LC50 to compound LC50 for human melanoma cells; assay type: functional; how it was run: as §2
Leukemia cell [6] = assay: Ratio of 5-FU LC50 to compound LC50 for human leukemia cells; assay type: functional; how it was run: as §2
Cancer cell lines [7] = assay: Ratio of 5-FU LC50 to compound LC50 for human non-small cell lung cancer cells; assay type: functional; how it was run: as §2
Cancer cell lines [8] = assay: Ratio of 5-FU TGI to compound TGI for human prostate cancer cells; assay type: functional
Cancer cell lines [9] = assay: Ratio of 5-FU TGI to compound TGI for human breast cancer cells; assay type: functional
Cancer cell lines [10] = assay: Ratio of 5-FU TGI to compound TGI for human ovarian cancer cells; assay type: functional
Cancer cell lines [11] = assay: Ratio of 5-FU TGI to compound TGI for human colon cancer cells; assay type: functional
Cancer cell lines [12] = assay: Ratio of 5-FU TGI to compound TGI for human CNS cancer cells; assay type: functional
Melanoma cell [13] = assay: Ratio of 5-FU TGI to compound TGI for human melanoma cells; assay type: functional
Cancer cell lines [14] = assay: Ratio of 5-FU GI50 to compound GI50 for human breast cancer cells; assay type: functional; how it was run: as §2
Cancer cell lines [15] = assay: Ratio of 5-FU GI50 to compound GI50 for human renal cancer cells; assay type: functional; how it was run: as §2
Melanoma cell [16] = assay: Ratio of 5-FU GI50 to compound GI50 for human melanoma cells; assay type: functional; how it was run: as §2
Cancer cell lines [17] = assay: Ratio of 5-FU GI50 to compound GI50 for human colon cancer cells; assay type: functional; how it was run: as §2
Cancer cell lines [18] = assay: Ratio of 5-FU GI50 to compound GI50 for human non-small cell lung cancer cells; assay type: functional; how it was run: as §2
Leukemia cell [19] = assay: Ratio of 5-FU GI50 to compound GI50 for human leukemia cells; assay type: functional; how it was run: as §2
[20] = Cytotoxicity against human breast cancer cells at 10 uM after 48 hrs; assay type: functional; details: Cancer cell lines; how it was run: as §1
[21] = Cytotoxicity against human melanoma cells at 10 uM after 48 hrs; assay type: functional; details: Melanoma cell; for CC50: read-out: LC50 (the source's name); how it was run: as §1
[22] = Cytotoxicity against human leukemia cells at 10 uM after 48 hrs; assay type: functional; details: Leukemia cell
BT-549 = assay: Growth inhibition of human BT549 cells at 10 uM after 48 hrs; assay type: functional; details: BT-549, 48 h, read-out: GI; how it was run: as §1
CAKI-1 = assay: Growth inhibition of human CAKI-1 cells at 10 uM after 48 hrs; assay type: functional; details: CAKI-1, 48 h, read-out: GI; how it was run: as §1
786-0 = assay: Growth inhibition of human 786-0 cells at 10 uM after 48 hrs; assay type: functional; details: 786-0, 48 h, read-out: GI; how it was run: as §1
OVCAR-8 = assay: Growth inhibition of human OVCAR8 cells at 10 uM after 48 hrs; assay type: functional; details: OVCAR-8, 48 h, read-out: GI; how it was run: as §1
IGROV-1 = assay: Growth inhibition of human IGROV1 cells at 10 uM after 48 hrs; assay type: functional; details: IGROV-1, 48 h, read-out: GI; how it was run: as §1
UACC-62 = assay: Growth inhibition of human UACC62 cells at 10 uM after 48 hrs; assay type: functional; details: UACC-62, 48 h, read-out: GI
How it was run: (§3)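 NCI 60-cell-line disease-oriented human tumor panel, single-dose primary screen at 10 µM. Data given as mean-graph percent growth of treated cells, reported as percent growth inhibition (GI %).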

[23] = Growth inhibition of human UACC257 cells at 10 uM after 48 hrs; assay type: functional; details: UACC-257, 48 h, read-out: GI; how it was run: as §3
SK-MEL-2 = assay: Growth inhibition of human SK-MEL-2 cells at 10 uM after 48 hrs; assay type: functional; details: SK-MEL-2, 48 h, read-out: GI; how it was run: as §3
CCRF-CEM = assay: Growth inhibition of human CCRF-CEM cells at 10 uM after 48 hrs; assay type: functional; details: read-out: GI; how it was run: as §1

`COc1cc(/C=C2\CCCc3c2nc(C)nc3-c2cc(OC)c(OC)c(OC)c2)cc(OC)c1OC` gave an inhibition of growth at 10 µM (MDA-MB-435) of 94.8%, an inhibition of growth at 10 µM (KM12) of 97.1% and an inhibition of growth at 10 µM (HCT-15) of 95.8%. It also gave an inhibition of growth at 10 µM (HT-29) of 92.1%, an inhibition of growth at 10 µM (COLO 205) of 80.9% and an inhibition of growth at 10 µM [1] of 88.1%. For the same molecule, the inhibition of growth at 10 µM (NCI-H522) was 48.2%, the inhibition of growth at 10 µM [2] was < 30% and the IC50 (Dihydrofolate reductase) was 0.5 µM. For the same molecule, the RatioLC50 (Cancer cell lines [3]) was 15, the RatioLC50 (Cancer cell lines [4]) was 15 and the RatioLC50 (Melanoma cell [5]) was 15. It also gave a RatioLC50 (Leukemia cell [6]) of 15, a RatioLC50 (Cancer cell lines [7]) of 15 and a Ratio (Cancer cell lines [8]) of 15. It also gave a Ratio (Cancer cell lines [9]) of 15, a Ratio (Cancer cell lines [10]) of 15 and a Ratio (Cancer cell lines [11]) of 15. The Ratio (Cancer cell lines [12]) was 15, the Ratio (Melanoma cell [13]) was 15 and the RatioGI50 (Cancer cell lines [14]) was 15. It also gave a RatioGI50 (Cancer cell lines [15]) of 15, a RatioGI50 (Melanoma cell [16]) of 15 and a RatioGI50 (Cancer cell lines [17]) of 15. For the same molecule, the RatioGI50 (Cancer cell lines [18]) was 15, the RatioGI50 (Leukemia cell [19]) was 15 and the GI50 [20] was 2.6 µM. The LC50 (concentration killing 50% of cells) [20] was > 100 µM, the TGI [20] was 80.8 µM and the GI50 [21] was 1.4 µM. For the same molecule, the TGI [21] was 3.1 µM, the CC50 [21] was > 100 µM and the GI50 [22] was 1.1 µM. The LC50 [22] was > 100 µM, the TGI [22] was 62.5 µM and the inhibition of growth at 10 µM (BT-549) was 97.1%. It also gave an inhibition of growth at 10 µM (CAKI-1) of 88.6%, an inhibition of growth at 10 µM (786-0) of 82% and an inhibition of growth at 10 µM (OVCAR-8) of 94.1%. For the same molecule, the inhibition of growth at 10 µM (IGROV-1) was 69.3%, the inhibition of growth at 10 µM (UACC-62) was 91% and the inhibition of growth at 10 µM [23] was 56.2%. It also gave an inhibition of growth at 10 µM (SK-MEL-2) of 73.4%.
For `COc1cc(/C=C2\CCCc3c2nc(N)nc3-c2cc(OC)c(OC)c(OC)c2)cc(OC)c1OC`, the inhibition of growth at 10 µM (CCRF-CEM) was 97.1%, the IC50 (Dihydrofolate reductase) was 21 µM and the RatioLC50 (Cancer cell lines [3]) was 15. For the same molecule, the RatioLC50 (Cancer cell lines [4]) was 15, the RatioLC50 (Melanoma cell [5]) was 15 and the RatioLC50 (Leukemia cell [6]) was 15. For the same molecule, the RatioLC50 (Cancer cell lines [7]) was 15, the Ratio (Cancer cell lines [8]) was 15 and the Ratio (Cancer cell lines [9]) was 15. It also gave a Ratio (Cancer cell lines [10]) of 15, a Ratio (Cancer cell lines [11]) of 15 and a Ratio (Cancer cell lines [12]) of 15. For the same molecule, the Ratio (Melanoma cell [13]) was 15, the RatioGI50 (Cancer cell lines [14]) was 15 and the RatioGI50 (Cancer cell lines [15]) was 15. For the same molecule, the RatioGI50 (Melanoma cell [16]) was 15, the RatioGI50 (Cancer cell lines [17]) was 15 and the RatioGI50 (Cancer cell lines [18]) was 15. The RatioGI50 (Leukemia cell [19]) was 15, the GI50 [20] was 2 µM and the LC50 (concentration killing 50% of cells) [20] was > 100 µM. It also gave a TGI [20] of 69.2 µM, a GI50 [21] of 1.3 µM and a TGI [21] of 20 µM. For the same molecule, the CC50 [21] was > 100 µM, the GI50 [22] was 1.3 µM and the LC50 [22] was > 100 µM. It also gave a TGI [22] of 36.5 µM.
